T cruzi growth-1: blocks T. cruzi growth in NIH3T3 culture; inhibition, % at 8.34 µM; T. cruzi beta-gal in NIH3T3, GalScreen luminescence, 90 h; hit rate 5.9% among 77,000; AID 624255;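 active = mean inhibition above about 93%, with at least 55% of replicates each passing it, limit read from the data, passing the limit was not always enough; inconclusive = only one of those two conditions holds; inactive = neither condition holds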
IDH1 R132H inh: blocks human IDH1 R132H reductase activity; hit rate 0.18% among 70,000; diaphorase/resazurin fluorescence, 60 min; inhibition, % at 10 µM; in the data active = inhibition above about 34%; inconclusive = no clear call, values can overlap the other calls; inactive = below about 11%;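 also: 0% = DMSO and 100% = no enzyme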
Target sequence (O75874 whole entry R132H): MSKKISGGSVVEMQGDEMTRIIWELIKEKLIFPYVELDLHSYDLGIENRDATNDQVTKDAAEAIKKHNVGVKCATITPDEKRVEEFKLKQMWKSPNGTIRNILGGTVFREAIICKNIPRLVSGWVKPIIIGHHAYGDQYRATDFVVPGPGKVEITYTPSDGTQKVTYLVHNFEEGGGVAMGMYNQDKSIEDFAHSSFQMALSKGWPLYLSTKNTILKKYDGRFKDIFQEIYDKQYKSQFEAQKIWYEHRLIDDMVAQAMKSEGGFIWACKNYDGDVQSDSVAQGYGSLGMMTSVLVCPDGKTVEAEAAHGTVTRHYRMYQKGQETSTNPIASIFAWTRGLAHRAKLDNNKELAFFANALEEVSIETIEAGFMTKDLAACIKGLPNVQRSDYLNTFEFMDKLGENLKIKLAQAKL
KDM4C inh: inhibitors of human demethylase GASC-1 KDM4C; GST-KDM4C 2-372, H3K9me3 peptide, LANCE TR-FRET; inhibition, % at 12.5 µM; hit rate 0.15% among 96,000; AID 720574;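 active = mean replicate inhibition above about 25%, with at least 55% of replicates also reaching it, limit read from the data, passing the limit was not always enough; inconclusive = only one of those two conditions met; inactive = neither condition met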
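System: N-terminal GST-fused human GASC-1 (KDM4C) fragment, residues 2-372 / Amount: 10 nM GST-KDM4C in enzyme reaction / Also added: H3K9me3 peptide with Fe(II)/2OG / Times: 30 min demethylation and 1 h detection at room temperature / Signal: LANCE TR-FRET / Read-out basis: Fall in 671/618 emission ratio as inhibition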
Pf Dd2 growth: blocks growth of Plasmodium falciparum Dd2 parasites; P. falciparum Dd2 growth, SYBR Green, 72 h; stronger effect = lower value; hit rate 2.3% among 94,000; AID 1159554; activity change, % at 10 µM; in the data active = activity change below about -80%; inconclusive = no clear call, values can overlap the other calls
T cruzi growth-2: Trypanosoma cruzi proliferation inhibition | shares compounds with T cruzi growth-1 | T. cruzi beta-gal in NIH3T3, GalScreen luminescence, 90 h | inhibition, % at 8.35 µM | hit rate 72% among 5,600;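 active = mean replicate inhibition above about 95% and at least 55% of replicates individually reaching it, limit read from the data; inconclusive = only one of the two criteria is met; inactive = neither criterion is met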
T cruzi growth-3: blocks T. cruzi growth in NIH3T3 host cells | hit rate 21% among 5,600 | shares compounds with T cruzi growth-1 | inhibition, % at 2.09 µM | T. cruzi beta-gal in NIH3T3, GalScreen luminescence, 90 h;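 active = mean inhibition above about 95%, with at least 55% of replicates also reaching it, limit read from the data; inconclusive = meets just one of the two conditions; inactive = meets neither condition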;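 also: plate controls were neutral control median for no effect and positive control median for full effect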
NIH3T3 tox: kills mouse NIH/3T3 fibroblasts. shares compounds with T cruzi growth-1. NIH/3T3 viability, CellTiter-Glo ATP luminescence, 90 h. cytotoxicity (signal decrease), % at 8.35 µM. hit rate 14% among 5,600;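 active = mean signal decrease across replicates above about 35% based on untreated-well scatter, with enough replicates individually passing, limit read from the data; inconclusive = no rule stated though some were filed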;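 also: 0% = median of neutral control wells and 100% = median of positive control wells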
3T3 cytotox 2: cytotoxicity in mouse NIH/3T3 fibroblasts | shares compounds with T cruzi growth-1 | NIH/3T3 viability, CellTiter-Glo ATP luminescence, 90 h | inhibition, % at 24.9 µM | hit rate 56% among 5,600;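 active = mean loss of cell viability signal at or above a set limit, and enough replicates individually reaching it; inconclusive = meets only the mean limit or only the replicate share; inactive = meets neither condition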;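 also: 0% = median of neutral control wells and 100% = median of positive control wells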
An asterisk follows results filed as active. Shown are actives, neighbours in structure and some others; about 5.9% of the full set was active somewhere.

Cn1c(=O)c2c(ncn2CCCN)n(C)c1=O was read as IDH1 R132H inh 0.1.
For C[C@@H]1CN([C@@H](C)CO)C(=O)c2cc(NS(=O)(=O)c3ccc(Cl)cc3)ccc2O[C@@H](C)CCCCO[C@H]1CN(C)S(=O)(=O)c1ccccc1 the results were T cruzi growth-1 119.7*, IDH1 R132H inh -1.2, KDM4C inh -0.5, Pf Dd2 growth -22.3, T cruzi growth-2 108.4*, T cruzi growth-3 52.8, NIH3T3 tox 11.2 and 3T3 cytotox 2 4.3.
C[C@@H]1CN([C@H](C)CO)C(=O)c2cc(NC(=O)Cc3cn(C)c4ccccc34)ccc2O[C@@H]1CN(C)Cc1ccccc1 was read as T cruzi growth-1 19.6, IDH1 R132H inh -0.1, KDM4C inh -1.6 and Pf Dd2 growth -12.8.
Screening O=C(C[C@@H]1CC[C@@H]2[C@H](COC[C@H](O)CN2CCC(F)(F)F)O1)NCC1CCCCC1 returned T cruzi growth-1 116.8*, KDM4C inh 2.3, Pf Dd2 growth 3.9, T cruzi growth-2 8.5, T cruzi growth-3 12.8, NIH3T3 tox -11.1 and 3T3 cytotox 2 -20.0.
O=C(Nc1ccccc1)N1CCCCN2[C@@H](CO)[C@H](c3ccc(C4=CCCCC4)cc3)[C@@H]2C1 was read as T cruzi growth-1 inconclusive, KDM4C inh -0.3, Pf Dd2 growth -43.1, T cruzi growth-2 87.4, T cruzi growth-3 91.0, NIH3T3 tox 116.2* and 3T3 cytotox 2 104.6*.
For COc1ccc2c3c([nH]c2c1)[C@@H](CO)N(Cc1ccccc1OC)CC31CCN(C(C)=O)CC1 the results were Pf Dd2 growth 52.5.
For COc1ccc(Cl)cc1N(CC(=O)Nc1ccc(C(F)(F)F)cc1)S(C)(=O)=O the results were IDH1 R132H inh 0.3.
For C[C@H](CO)N1C[C@H](C)[C@@H](CN(C)Cc2ccc(C(F)(F)F)cc2)OCCCC[C@H](C)Oc2ccc(NC(=O)Nc3ccc(C(F)(F)F)cc3)cc2C1=O the results were T cruzi growth-1 32.1, KDM4C inh 12.3 and Pf Dd2 growth 38.3.
For CO[C@H](CN(C)C(=O)Nc1ccc(F)cc1)[C@H](C)CN(Cc1ccccc1Cl)[C@H](C)CO the results were T cruzi growth-1 -33.8, IDH1 R132H inh -0.4, KDM4C inh 1.2 and Pf Dd2 growth -22.8.
`OC[C@H]1Nc2ccc(-c3cccc(F)c3)cc2[C@@H]2[C@H]1CCN2Cc1ccncc1` gave T cruzi growth-1 97.4*, KDM4C inh 1.8, Pf Dd2 growth -61.7, T cruzi growth-2 101.5*, T cruzi growth-3 80.9, NIH3T3 tox 21.3 and 3T3 cytotox 2 89.4*.
For C[C@@H]1CN([C@@H](C)CO)C(=O)c2cc(NC(=O)Nc3cccc4ccccc34)ccc2O[C@H]1CN(C)Cc1ccc(C(F)(F)F)cc1 the results were T cruzi growth-1 96.4*, KDM4C inh -0.5, Pf Dd2 growth 8.7, T cruzi growth-2 106.2*, T cruzi growth-3 77.5, NIH3T3 tox 21.1 and 3T3 cytotox 2 21.0.
COc1ccc(S(=O)(=O)N2C[C@H](O)COC[C@@H]3O[C@H](CC(=O)NCc4ccc(Cl)c(Cl)c4)CC[C@H]32)cc1 was read as T cruzi growth-1 143.9*, KDM4C inh -2.0, Pf Dd2 growth -10.8, T cruzi growth-2 71.0, T cruzi growth-3 19.9, NIH3T3 tox 24.4 and 3T3 cytotox 2 63.6*.
Screening C[C@@H]1CN([C@@H](C)CO)S(=O)(=O)c2ccc(C3=CCCCC3)cc2O[C@H]1CN(C)S(=O)(=O)c1ccc(F)cc1 returned T cruzi growth-1 121.4*, KDM4C inh 0.7, Pf Dd2 growth -78.3, T cruzi growth-2 103.6*, T cruzi growth-3 92.1, NIH3T3 tox 28.9 and 3T3 cytotox 2 30.6*.
Screening CC(C)C#Cc1ccc([C@H]2[C@@H](CO)N(C(=O)c3cccc(F)c3)[C@H]2C#N)cc1 returned T cruzi growth-1 93.3, KDM4C inh -0.9 and Pf Dd2 growth -68.9.
`Cn1c(=O)c2c(nc(N3CCOCC3)n2CCCN)n(C)c1=O` gave IDH1 R132H inh 1.0.
For CC(C)(C)c1ccc(-c2nnc(SCC(=O)Nc3ccccc3)n2-c2ccccc2)cc1 the results were IDH1 R132H inh 0.4.
`CC(C)CC#Cc1ccc2c(c1)O[C@@H](CN(C)Cc1ccncc1)[C@H](C)CN([C@@H](C)CO)S2(=O)=O` gave T cruzi growth-1 132.2*, IDH1 R132H inh 1.2, KDM4C inh -1.5, Pf Dd2 growth -79.8, T cruzi growth-2 96.9*, T cruzi growth-3 104.8*, NIH3T3 tox 26.1 and 3T3 cytotox 2 103.3*.
`COC(=O)c1cccc(NC(=O)CSc2nc(C)cc(-c3ccccc3)n2)c1` gave IDH1 R132H inh 0.1.
Cc1nnc(SCC(=O)Nc2ccccc2C(=O)c2ccccc2)s1 was read as IDH1 R132H inh 0.3.
COc1ccc(NC(=O)Nc2ccc3c(c2)C(=O)N([C@@H](C)CO)C[C@H](C)[C@H](CN(C)Cc2ccc4c(c2)OCO4)OCCCC[C@H](C)O3)cc1 was read as T cruzi growth-1 118.0*, KDM4C inh 0.1, Pf Dd2 growth -76.6, T cruzi growth-2 101.6*, T cruzi growth-3 102.5*, NIH3T3 tox 40.1* and 3T3 cytotox 2 42.8*.
`CCCCN(CCCC)c1ccc(/C=N/NC(=O)CCCCCCC(=O)OC)cc1` gave IDH1 R132H inh -0.3.
For N#C[C@@H]1[C@H](c2ccc(C#Cc3ccccc3F)cc2)[C@H](CO)N1C(=O)C1CC1 the results were T cruzi growth-1 100.1*, KDM4C inh -0.7, Pf Dd2 growth -52.6, T cruzi growth-2 102.1*, T cruzi growth-3 110.1*, NIH3T3 tox 22.6 and 3T3 cytotox 2 44.5*.
